Source: ChEMBL document CHEMBL4354825, “Design and Synthesis of Basic Selective Estrogen Receptor Degraders for Endocrine Therapy Resistant Breast Cancer” (J Med Chem, 2019)
pIC50: −log10 of the molar value. Calls of active or inactive are those of the source. The rule behind the calls is not given here.

Legend:
[1] = AUClast in C57BL/6 mouse brain at 50 mg/kg, po measured upto 24 hrs by LC-MS/MS analysis; type: ADME, organism-based; parameters: dose 50 mg/kg, time < 24 hr, route oral; conditions: in vivo
How it was run: (§1)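 Full PK run by a contract lab. Dosing was 50 mg/kg p.o. in water and 10% SBE-β-CD/PEG-400 (9:1 v/v), and 5 mg/kg i.v. Sampling at 0.25, 0.5, 1, 2, 4, 8 and 24 h (N = 5). Plasma samples were diluted in 50% acetonitrile and quantified by LC-MS/MS against standards serially diluted in 50% acetonitrile. Brain was also sampled after the oral dose.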

[2] = AUClast/D in C57BL/6 mouse plasma at 50 mg/kg, po measured upto 24 hrs by LC-MS/MS analysis; type: ADME, organism-based; conditions: in vivo; how it was run: as §1
[3] = Oral bioavailability in C57BL/6 mouse at 50 mg/kg measured upto 24 hrs by LC-MS/MS analysis; type: ADME, organism-based; conditions: in vivo; how it was run: as §1
[4] = biological target: T1, Estrogen receptor (Homo sapiens) (UniProt P03372); assay: Induction of degradation of ERalpha in human MCF7:WS8 cells at 10 nM in presence of MG-132 incubated for 24 hrs by Western blot analysis; type: cell-based
T1 sequence (whole entry): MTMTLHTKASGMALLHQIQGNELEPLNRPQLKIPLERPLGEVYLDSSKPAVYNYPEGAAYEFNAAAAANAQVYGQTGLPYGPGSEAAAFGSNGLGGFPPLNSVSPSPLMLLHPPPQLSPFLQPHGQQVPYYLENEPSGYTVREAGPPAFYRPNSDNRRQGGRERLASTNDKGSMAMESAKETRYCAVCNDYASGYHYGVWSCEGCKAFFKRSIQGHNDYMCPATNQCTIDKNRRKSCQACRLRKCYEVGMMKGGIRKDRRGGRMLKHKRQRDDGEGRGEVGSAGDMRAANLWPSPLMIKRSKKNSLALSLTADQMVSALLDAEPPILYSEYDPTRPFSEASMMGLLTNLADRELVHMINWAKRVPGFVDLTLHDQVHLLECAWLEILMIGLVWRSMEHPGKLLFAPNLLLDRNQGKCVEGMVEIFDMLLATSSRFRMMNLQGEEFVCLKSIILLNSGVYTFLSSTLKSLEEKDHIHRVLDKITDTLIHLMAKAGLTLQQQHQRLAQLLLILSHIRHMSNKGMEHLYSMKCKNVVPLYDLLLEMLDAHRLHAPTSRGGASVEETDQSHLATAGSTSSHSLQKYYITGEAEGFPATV

[5] = AUC extrapolated from the last time point to infinity in CD-1 mouse plasma at 50 mg/kg, po measured upto 24 hrs by LC-MS/MS analysis; conditions: in vivo
[6] = AUC (0 to infinity) in CD-1 mouse plasma at 50 mg/kg, po measured upto 24 hrs by LC-MS/MS analysis; conditions: in vivo
[7] = biological target: T2, Estrogen receptor (Homo sapiens, UniProt P03372); assay: Antagonist activity at ERalpha in human MCF7:WS8 cells incubated for 18 hrs by dual luciferase reporter gene assay relative to control; type: cell-based
T2 sequence (P03372 whole entry): T1 sequence (whole entry)
How it was run: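 MCF7:WS8 cells were estrogen-deprived for 3 days (phenol red-free RPMI, stripped FBS), then plated and grown 24 h. They were co-transfected for 6 h with a 3×vitellogenin ERE-firefly luciferase plasmid and a pRL-TK Renilla plasmid. Compounds were given in competition with 1 nM E2 for 18 h, then dual luciferase was read.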

[8] = Cmax in CD-1 mouse plasma at 50 mg/kg, po measured upto 24 hrs by LC-MS/MS analysis; conditions: in vivo
[9] = biological target: T2, Estrogen receptor; assay: Inhibition of ERalpha in human MCF7:WS8 cells assessed as increase in degradation of ERalpha incubated for 24 hrs by In-Cell Western assay; type: cell-based
How it was run: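 MCF7:WS8 cells were estrogen-stripped for 2 days and plated at 2.5 × 10^4 per well. ERα was detected by in-cell western (H10 antibody), with signal normalized to CellTag 700.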

[10] = MRT (0 to infinity) in CD-1 mouse at 5 mg/kg, iv measured upto 24 hrs by LC-MS/MS analysis; conditions: in vivo
[11] = Antiproliferative activity against human MCF7:WS8 cells assessed as reduction in cell viability incubated for 5 days by Hoechst 33258 dye based assay relative to control; type: functional; conditions: MCF7:WS8, 120 h
How it was run: (§2)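 Cells were seeded at 5000 per well; MCF7:WS8 had been estrogen-stripped for 2 days first. Compounds were serially diluted in DMSO, with 0.01% DMSO as vehicle. The medium was removed on day 5 (MCF7:WS8) or day 7 (MCF7:5C), and cells were lysed by freezing at −80 °C overnight. DNA was measured by Hoechst 33258 fluorescence. Maximum efficacy was normalized to vehicle (0%) and no cells (100%); at least three biological replicates.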

[12] = MRT (0 to infinity) in CD-1 mouse plasma at 50 mg/kg, po measured upto 24 hrs by LC-MS/MS analysis; conditions: in vivo
[13] = system: T47D; assay: Cytotoxicity against human T47D 3D spheroid cells harboring Y537S mutant assessed as reduction in tumor cell viability at 10 nM incubated for 14 days by celltiter-glo 3D cell viability assay
[14] = Antiproliferative activity against human MCF7:WS8 cells assessed as reduction in cell viability incubated for 5 days by Hoechst 33258 dye based assay; type: functional; conditions: MCF7:WS8, 120 h; how it was run: as §2
[15] = system: MCF7:TAM1; assay: Cytotoxicity against human MCF7:TAM1 3D spheroid cells assessed as reduction in tumor cell viability at 10 nM incubated for 14 days by celltiter-glo 3D cell viability assay
[16] = system: Mus musculus; assay: In vivo degradation of ERalpha in C57BL/6 mouse at 50 mg/kg, po measured after 7 hrs by Western blot analysis; type: functional, organism-based
How it was run: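 Female C57BL/6J mice aged 9–12 weeks were dosed at 50 mg/kg p.o. in PEG 400/10% HPCD (1:9 v/v). Regimens were a single dose with sacrifice at 5 h, or 3 daily doses with sacrifice 5 h (n = 5) or 7 h (n = 6) after the last dose. Ovaries and uterus were homogenized, 20 μg protein was run by SDS-PAGE, and the blot was probed for ERα and normalized to β-actin.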

[17] = Cmax in C57BL/6 mouse at 5 mg/kg, iv measured upto 24 hrs by LC-MS/MS analysis; type: ADME, organism-based; parameters: dose 5 mg/kg, route intravenous; conditions: in vivo; how it was run: as §1
[18] = system: T47D; assay: Cytotoxicity against human T47D 3D spheroid cells harboring D538G mutant assessed as reduction in tumor cell viability at 10 nM incubated for 14 days by celltiter-glo 3D cell viability assay
[19] = Tmax in C57BL/6 mouse brain at 50 mg/kg, po measured upto 24 hrs by LC-MS/MS analysis; type: ADME, organism-based; conditions: in vivo; how it was run: as §1

AUClast [1]: 2106 ng·h/mL
AUClast/dose [2]: 33.6 ng·h/mL
F [3]: 21.9%
Activity [4]: inactive
%AUCextra [5]: 26.8%
AUC [6]: 2292 ng·h/mL
pIC50 [7]: 8.51
Cmax [8]: 413 ng/mL
pIC50 [9]: 8.99
MRT [10]: 1.07 h
MRT [12]: 6.05 h
Cmax [17]: 1590 ng/mL
Tmax [19]: 1 h
SMILES: Cc1cc(F)cc(C)c1C(=O)c1sc2cc(O)ccc2c1Oc1ccc(OC2CN(CCCF)C2)cc1
Emax [11]: 80%
Activity [13]: Active
pIC50 [14]: 9.26
Activity [15]: Active
Activity [16]: Active
Activity [18]: Active
